From ChEMBL document CHEMBL1129956, “4-substituted-3-phenylquinolin-2(1H)-ones: acidic and nonacidic glycine site N-methyl-D-aspartate antagonists with in vivo activity” (J Med Chem, 1997)
Calls of active or inactive are those of the source. The rule behind the calls is not given here.

Tests used:
[1] = target: Glutamate receptor ionotropic, NMDA 1 (Rattus norvegicus, UniProt P35439); assay: In vitro ability to displace [3H]L-689,560 binding to glycine site on the N-methyl-D-aspartate (NMDA) glutamate receptor 1 from rat cortical membranes
In short: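 Glycine-site antagonist [3H]L-689,560 displaced from rat cortex/hippocampus membranes. IC50 (concentration inhibiting 50% of specific binding) taken from 5-point inhibition curves as the geometric mean of at least three experiments. A compound giving under 50% inhibition at 100 μM in two experiments is reported as >100 μM.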

[2] = system: Mus musculus; assay: compound was evaluated in vivo for their ability to protect against audiogenic seizure in DBA/2 mice when dosed ip 30 min prior to noise stimulation and it is evaluated as ED50 value; type: functional
In short: (§1)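 DBA/2 mice given compound intraperitoneally 30 min before noise stimulation, with protection from audiogenic seizure scored. Results are reported as an ED50 (mg/kg) or as number of mice protected per number tested at a single dose.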

[3] = target: Glutamate NMDA receptor (Rattus norvegicus) (UniProt P35439+Q00959+Q00960+Q00961+Q62645+Q8VHN2+Q9R1M7); assay: (§2) Evaluated to antagonize NMDA responses in a rat cortical slice preparations; type: functional
In short: (§3)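 Rat cortical slice preparation; antagonist-induced rightward shift of the NMDA concentration–response curve used to calculate apparent Kb; values are the means of three determinations.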

[4] = system: Mus musculus; assay: Evaluated in vivo for their ability to protect against audiogenic seizure in DBA/2 mice when administered 20 mg/kg ip 30 min prior to noise stimulation out of 8 mice tested; settings: route intraperitoneal
[5] = system: Mus musculus; assay: compound was evaluated in vivo for their ability to protect against audiogenic seizure in DBA/2 mice when administered 100 mg/kg ip 30 min prior to noise stimulation out of 8 mice tested; type: functional; settings: route intraperitoneal; in short: as §1
[6] = target: Glutamate receptor ionotropic, NMDA 1 (Rattus norvegicus) (UniProt P35439); assay: as §2; type: functional; in short: as §3
[7] = system: Mus musculus; assay: Compound was evaluated in vivo for their ability to protect against audiogenic seizure in DBA/2 mice when administered 20 mg/kg ip 30 min prior to noise stimulation out of 8 mice tested; type: functional; settings: route intraperitoneal; in short: as §1
[8] = system: Mus musculus; assay: compound was evaluated in vivo for their ability to protect against audiogenic seizure in DBA/2 mice when administered 20 mg/kg ip 30 min prior to noise stimulation out of 8 mice tested; type: functional; settings: route intraperitoneal; in short: as §1
[9] = system: Mus musculus; assay: compound was evaluated in vivo for their ability to protect against audiogenic seizure in DBA/2 mice when administered 20 mg/kg ip 30 min prior to noise stimulation (expressed as no of mice protected/tested); 1/8; type: functional, organism-based; parameters: dose 20 mg/kg; in short: as §1
[10] = target: Glutamate receptor ionotropic, NMDA 1 (Rattus norvegicus) (UniProt P35439); assay: In vitro ability to displace [3H]L-689,560 binding to glycine site on the N-methyl-D-aspartate glutamate receptor 1 from rat cortical membranes at 10 uM
[11] = system: Mus musculus; assay: Compound was evaluated in vivo for their ability to protect against audiogenic seizure in DBA/2 mice when dosed ip 30 min prior to noise stimulation; type: functional; in short: as §1
[12] = system: Mus musculus; assay: Compound was evaluated in vivo for their ability to protect against audiogenic seizure in DBA/2 mice when administered 20 mg/kg ip 30 min prior to noise stimulation out of 8 mice tested; settings: route intraperitoneal
[13] = system: Mus musculus; assay: Compound was evaluated in vivo for their ability to protect against audiogenic seizure in DBA/2 mice when dosed ip 30 min prior to noise stimulation and it is evaluated as ED50 value; type: functional; in short: as §1
[14] = system: Mus musculus; assay: compound was evaluated in vivo for their ability to protect against audiogenic seizure in DBA/2 mice when administered 50 mg/kg ip 30 min prior to noise stimulation out of 8 mice tested; type: functional; settings: route intraperitoneal; in short: as §1
[15] = system: Mus musculus; assay: Evaluated in vivo for their ability to protect against audiogenic seizure in DBA/2 mice when administered 100 mg/kg ip 30 min prior to noise stimulation out of 8 mice tested; settings: route intraperitoneal
[16] = target: Glutamate receptor ionotropic, NMDA 1 (Rattus norvegicus) (UniProt P35439); assay: In vitro ability to displace [3H]L-689,560 binding to glycine site on the N-methyl-D-aspartate glutamate receptor 1 from rat cortical membranes at […]
[17] = system: Mus musculus; assay: In vivo ability to protect against audiogenic seizure in DBA/2 mice when administered 20 mg/kg ip 30 min prior to noise stimulation out of 8 mice tested; type: functional, organism-based; parameters: dose 20 mg/kg; in short: as §1

| Compound | IC50 [1] [nM] | Kb [3] [nM] | also measured |
| --- | --- | --- | --- |
| O=C(O)Cc1c(-c2ccccc2)c(=O)[nH]c2cc(Cl)ccc12 | 160 |  |  |
| O=c1[nH]c2cc(Cl)ccc2c(O)c1-c1cccc(Oc2ccccc2)c1 |  |  | ED50 [2]: 0.9 mg/kg |
| CN(C)CCNc1c(-c2ccccc2)c(O)nc2cc(Cl)ccc12 |  | 12000 | No. of mice protected [4]: 0; No. of mice protected [5]: 8 |
| O=C(O)c1c(-c2ccccc2)c(O)nc2cc(Cl)ccc12 |  |  | Kb [6]: 1.3 µM; No. of mice protected [7]: 1 |
| N#CCCc1c(-c2ccccc2)c(=O)[nH]c2cc(Cl)ccc12 | 750 |  |  |
| CCc1c(-c2ccccc2)c(O)nc2cc(Cl)ccc12 | > 100000 |  |  |
| O=C(Cc1ccccc1)Nc1c(-c2ccccc2)c(O)nc2cc(Cl)ccc12 | > 100000 |  |  |
| O=c1[nH]c2cc(Cl)ccc2cc1-c1ccccc1 | > 100000 |  |  |
| COC(=O)CCc1c(-c2ccccc2)c(O)nc2cc(Cl)ccc12 | 500 | 4600 | No. of mice protected [8]: 0 |
| NC(=O)CCc1c(-c2ccccc2)c(O)nc2cc(Cl)ccc12 |  | 2900 | No. of mice protected [4]: 1 |
| NC(=O)CCc1c(-c2ccccc2)c(=O)[nH]c2cc(Cl)ccc12 | 190 |  |  |
| N#CCCc1c(-c2ccccc2)c(O)nc2cc(Cl)ccc12 |  | > 10000 | No. of mice protected [4]: 0 |
| COC(=O)COc1c(-c2ccccc2)c(O)nc2cc(Cl)ccc12 | 3200 | 960 | No. of mice protected [5]: 1 |
| O=C(O)c1c(-c2ccccc2)c(=O)[nH]c2cc(Cl)ccc12 | 900 |  |  |
| CC(=O)COc1c(-c2ccccc2)c(O)nc2cc(Cl)ccc12 | 1700 |  | Kb [6]: 11.4 µM; No. of mice protected [7]: 5 |
| COc1c(-c2ccccc2)c(=O)[nH]c2cc(Cl)ccc12 | > 100000 |  |  |
| Oc1nc2cc(Cl)ccc2c(OCc2ccccn2)c1-c1ccccc1 | 2800 |  | No. of mice protected [7]: 1 |
| COC(=O)C(=O)Nc1c(-c2ccccc2)c(O)nc2cc(Cl)ccc12 | 2700 |  | ED50 [9]: inactive |
| Nc1c(-c2cccc(Oc3ccccc3)c2)c(O)nc2cc(Cl)ccc12 | 420 | 3400 | No. of mice protected [4]: 2 |
| O=c1[nH]c2cc(Cl)ccc2c(CCc2nn[nH]n2)c1-c1ccccc1 | 240 |  |  |

| Compound | IC50 [1] [nM] | Kb [3] [nM] | also measured |
| --- | --- | --- | --- |
| CN(C)CCNC(=O)Cc1c(-c2ccccc2)c(O)nc2cc(Cl)ccc12 |  |  | No. of mice protected [4]: 0; inhibition [10]: 29% |
| O=C(O)C(=O)Nc1c(-c2ccccc2)c(=O)[nH]c2cc(Cl)ccc12 | 580 |  |  |
| COC(=O)Cc1c(-c2ccccc2)c(O)nc2cc(Cl)ccc12 |  | 4000 | No. of mice protected [4]: 1 |
| NC(=O)COc1c(-c2ccccc2)c(=O)[nH]c2cc(Cl)ccc12 | 420 |  |  |
| O=C(O)CC(=O)Nc1c(-c2ccccc2)c(=O)[nH]c2cc(Cl)ccc12 | 1100 |  |  |
| Oc1nc2cc(Cl)ccc2c(NCc2ccccc2)c1-c1ccccc1 | 2000 | > 3000 | No. of mice protected [4]: 1 |
| O=C(O)COc1c(-c2ccccc2)c(O)nc2cc(Cl)ccc12 | 110 | 1250 | No. of mice protected [4]: 3 |
| CN(C)CCNC(=O)C(=O)Nc1c(-c2ccccc2)c(O)nc2cc(Cl)ccc12 | 25000 |  | No. of mice protected [4]: 2 |
| Oc1nc2cc(Cl)ccc2c(OCc2ccccc2)c1-c1ccccc1 | ~10000 |  |  |
| NC(=O)COc1c(-c2ccccc2)c(O)nc2cc(Cl)ccc12 |  |  | Kb [6]: 3.1 µM; No. of mice protected [7]: 0 |
| N#CCOc1c(-c2ccccc2)c(O)nc2cc(Cl)ccc12 | 320 |  | Kb [6]: 4.7 µM; ED50 [11]: 16.3 mg/kg |
| O=S(=O)(Nc1c(-c2ccccc2)c(O)nc2cc(Cl)ccc12)c1ccccc1 |  | 2900 | No. of mice protected [4]: 1 |
| O=c1[nH]c2cc(Cl)ccc2c(O)c1-c1ccccc1 |  | 880 | ED50 [2]: 4.5 mg/kg |
| CO/N=C(\C)COc1c(-c2ccccc2)c(O)nc2cc(Cl)ccc12 | ~50000 |  | No. of mice protected [12]: 0 |
| Cc1noc(CCc2c(-c3ccccc3)c(O)nc3cc(Cl)ccc23)n1 | 3500 |  | No. of mice protected [4]: 4 |
| CNc1c(-c2ccccc2)c(=O)[nH]c2cc(Cl)ccc12 | > 100000 |  |  |
| O=C(O)CCc1c(-c2ccccc2)c(O)nc2cc(Cl)ccc12 |  | 2200 | No. of mice protected [8]: 1 |
| Nc1c(-c2ccccc2)c(=O)[nH]c2cc(Cl)ccc12 | 6700 |  |  |
| O=C(NCc1ccccc1)c1c(-c2ccccc2)c(=O)[nH]c2cc(Cl)ccc12 | > 100000 |  |  |
| C/C(COc1c(-c2ccccc2)c(O)nc2cc(Cl)ccc12)=N\O | 780 |  | Kb [6]: 2.8 µM; ED50 [13]: 9.4 mg/kg |

| Compound | IC50 [1] [nM] | Kb [3] [nM] | also measured |
| --- | --- | --- | --- |
| COC(=O)Cc1c(-c2ccccc2)c(=O)[nH]c2cc(Cl)ccc12 | 1100 |  |  |
| CN(C)CCCNc1c(-c2ccccc2)c(O)nc2cc(Cl)ccc12 | 4200 |  | No. of mice protected [14]: 1; No. of mice protected [5]: 6 |
| Oc1nc2cc(Cl)ccc2c(CCc2nnn[nH]2)c1-c1ccccc1 |  | 1600 | No. of mice protected [15]: 0 |
| O=c1[nH]c2cc(Cl)ccc2c(NS(=O)(=O)c2ccccc2)c1-c1ccccc1 | 1190 |  |  |
| O=C(O)COc1c(-c2cccc(Oc3ccccc3)c2)c(=O)[nH]c2cc(Cl)ccc12 | 24 |  |  |
| CN(C)C(=O)COc1c(-c2ccccc2)c(O)nc2cc(Cl)ccc12 | 11600 |  |  |
| COC(=O)c1c(-c2ccccc2)c(O)nc2cc(Cl)ccc12 |  |  | inhibition [16]: 69% |
| CN(C)c1c(-c2ccccc2)c(=O)[nH]c2cc(Cl)ccc12 | > 100000 |  |  |
| CS(=O)(=O)Nc1c(-c2ccccc2)c(O)nc2cc(Cl)ccc12 | 270 | 2200 | No. of mice protected [4]: 0 |
| CN(C)CCOc1c(-c2ccccc2)c(O)nc2cc(Cl)ccc12 | 11000 |  |  |
| O=C(O)CC(=O)Nc1c(-c2ccccc2)c(O)nc2cc(Cl)ccc12 |  | 11600 | No. of mice protected [4]: 2 |
| O=C(O)Cc1c(-c2ccccc2)c(O)nc2cc(Cl)ccc12 |  | 1400 | No. of mice protected at 20 mg/kg [8]: 0 mg/kg |
| Nc1c(-c2ccccc2)c(O)nc2cc(Cl)ccc12 |  | 10500 |  |
| CN(C)CCNc1c(-c2ccccc2)c(=O)[nH]c2cc(Cl)ccc12 | 3200 |  |  |
| O=C(O)COc1c(-c2cccc(Oc3ccccc3)c2)c(O)nc2cc(Cl)ccc12 |  | 560 | No. of mice protected [4]: 0 |
| O=C(O)CCc1c(-c2ccccc2)c(=O)[nH]c2cc(Cl)ccc12 | 170 |  |  |
| O=C(O)C(=O)Nc1c(-c2ccccc2)c(O)nc2cc(Cl)ccc12 |  | 4500 | No. of mice protected [4]: 0 |
| CC(=O)Nc1c(-c2ccccc2)c(O)nc2cc(Cl)ccc12 | 14700 |  | No. of mice protected [17]: inactive |
